Two compounds from ChEMBL document CHEMBL3813688, “Synthesis, antitumor activity and mechanism of action of novel 1,3-thiazole derivatives containing hydrazide-hydrazone and carboxamide moiety” (Bioorg Med Chem Lett, 2016) can be followed below.

Assay [1] has as its system HepG2. The assay is described as follows: Induction of apoptosis in human HepG2 cells assessed as early apoptotic cells at 0.55 ug/ml after 24 to 48 hrs by Annexin V-FITC/propidium iodide staining based flow cytometry (reference value: 2.5 %). It counts as functional. (Flow cytometry measures light scatter and fluorescence of single cells or particles in a stream.)
For assay [2], the system named is HepG2. The assay is described as follows: Cell cycle arrest in human HepG2 cells assessed as accumulation at sub-G1 phase at 1.1 ug/ml after 48 hrs by propidium iodide staining based flow cytometry relative to control. It counts as functional.
Assay [3] is described as follows: Cytotoxicity against human BCG823 cells assessed as cell growth inhibition after 72 hrs by MTT assay. It counts as functional, cell-based. Conditions: BCG823, 72 h. The procedure, abridged: (§1)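 MTT growth assay in human cancer lines (MCF-7, HepG2, BGC-823, HeLa, A549), 72 h after treatment; 5-fluorouracil as reference. IC50 (μg/mL) taken as concentration giving 50% growth inhibition versus untreated control.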

In a further assay the test system is A549. Kind of assay: Cytotoxicity against human A549 cells assessed as cell growth inhibition after 72 hrs by MTT assay. The class given is functional, cell-based. The following applies: A549, 72 h. The procedure, abridged: as §1
In assay [4] the test system is HepG2. Kind of assay: Induction of apoptosis in human HepG2 cells assessed as necrotic cells at 1.1 ug/ml after 24 to 48 hrs by Annexin V-FITC/propidium iodide staining based flow cytometry (reference value: 1.8 %). It counts as functional.
Assay [5] concerns HepG2. Kind of assay: Induction of apoptosis in human HepG2 cells assessed as late apoptotic cells at 0.55 ug/ml after 24 to 48 hrs by Annexin V-FITC/propidium iodide staining based flow cytometry (reference value: 0.1 %). It counts as functional.
Assay [6] relates to HepG2. Kind of assay: Cell cycle arrest in human HepG2 cells assessed as accumulation at G2 phase at 0.55 ug/ml after 48 hrs by propidium iodide staining based flow cytometry (reference value: 6.89 %). The class given is functional.
The test system of assay [7] is HepG2. The assay is described as follows: Cell cycle arrest in human HepG2 cells assessed as accumulation at G1 phase at 0.55 ug/ml after 48 hrs by propidium iodide staining based flow cytometry (reference value: 57.68 %). The class given is functional.
Another assay concerns MCF7. Kind of assay: Cytotoxicity against human MCF7 cells assessed as cell growth inhibition after 72 hrs by MTT assay. The class given is functional, cell-based. Conditions: MCF7, 72 h. The procedure, abridged:
as §1

In assay [8] the test system is HepG2. Kind of assay: Cell cycle arrest in human HepG2 cells assessed as accumulation at S phase at 1.1 ug/ml after 48 hrs by propidium iodide staining based flow cytometry (reference value: 35.42 %). The class given is functional.
For assay [9], the system named is HepG2. Kind of assay: Induction of apoptosis in human HepG2 cells assessed as early apoptotic cells at 1.1 ug/ml after 24 to 48 hrs by Annexin V-FITC/propidium iodide staining based flow cytometry (reference value: 2.5 %). It counts as functional.
Assay [10] deals with HepG2. The assay is described as follows: Induction of apoptosis in human HepG2 cells assessed as necrotic cells at 0.55 ug/ml after 24 to 48 hrs by Annexin V-FITC/propidium iodide staining based flow cytometry (reference value: 1.8 %). It counts as functional.
For assay [11], the system named is HepG2. The assay is described as follows: Cell cycle arrest in human HepG2 cells assessed as accumulation at S phase at 0.55 ug/ml after 48 hrs by propidium iodide staining based flow cytometry (reference value: 35.42 %). The class given is functional.
Assay [12] concerns HepG2. The assay is described as follows: Induction of apoptosis in human HepG2 cells assessed as late apoptotic cells at 1.1 ug/ml after 24 to 48 hrs by Annexin V-FITC/propidium iodide staining based flow cytometry (reference value: 0.1 %). The class given is functional.
In assay [13] the test system is HepG2. The assay is described as follows: Cytotoxicity against human HepG2 cells assessed as cell growth inhibition at 20 ug/ml after 72 hrs by MTT assay. It counts as functional. The following applies: HepG2, 72 h, read-out: GI.
Assay [14] has as its system HepG2. Kind of assay: Cell cycle arrest in human HepG2 cells assessed as accumulation at sub-G1 phase at 0.55 ug/ml after 48 hrs by propidium iodide staining based flow cytometry relative to control. It counts as functional.
The subject of assay [15] is HepG2. Kind of assay: Induction of apoptosis in human HepG2 cells assessed as viable cells at 0.55 ug/ml after 24 to 48 hrs by Annexin V-FITC/propidium iodide staining based flow cytometry (reference value: 95.6 %). The class given is functional. The following applies: read-out: Activity.
The subject of assay [16] is HepG2. The assay is described as follows: Cell cycle arrest in human HepG2 cells assessed as accumulation at S phase after 48 hrs by propidium iodide staining based flow cytometry. It counts as functional.
Assay [17] deals with HepG2. The assay is described as follows: Cytotoxicity against human HepG2 cells assessed as cell growth inhibition after 72 hrs by MTT assay. The class given is functional, cell-based. The following applies: HepG2, 72 h. The procedure, abridged:
as §1
(Tetrazolium assays rely on reduction of a dye to a coloured formazan, in cell work by metabolically active cells.)

In assay [18] the test system is HepG2. Kind of assay: Cell cycle arrest in human HepG2 cells assessed as accumulation at G1 phase at 1.1 ug/ml after 48 hrs by propidium iodide staining based flow cytometry (reference value: 57.68 %). It counts as functional.
A short description of assay [19]: Cytotoxicity against human HL7702 cells assessed as cell growth inhibition after 72 hrs by MTT assay. Conditions: L02, 72 h. The class given is cell-based.
Another assay concerns HeLa. The assay is described as follows: Cytotoxicity against human HeLa cells assessed as cell growth inhibition after 72 hrs by MTT assay. The class given is functional, cell-based. The procedure, abridged: as §1
Assay [20] concerns HepG2. The assay is described as follows: Cell cycle arrest in human HepG2 cells assessed as accumulation at G2 phase at 1.1 ug/ml after 48 hrs by propidium iodide staining based flow cytometry (reference value: 6.89 %). It counts as functional.
The test system of assay [21] is HepG2. The assay is described as follows: Induction of apoptosis in human HepG2 cells assessed as viable cells at 1.1 ug/ml after 24 to 48 hrs by Annexin V-FITC/propidium iodide staining based flow cytometry (reference value: 95.6 %). The following applies: read-out: Activity. It counts as functional.
The test system of assay [22] is HepG2. The assay is described as follows: Induction of apoptosis in human HepG2 cells assessed as late apoptotic cells at 1.82 ug/ml after 24 to 48 hrs by Annexin V-FITC/propidium iodide staining based flow cytometry (reference value: 0.1 %). It counts as functional.
Assay [23] concerns HepG2. The assay is described as follows: Induction of apoptosis in human HepG2 cells assessed as viable cells at 1.82 ug/ml after 24 to 48 hrs by Annexin V-FITC/propidium iodide staining based flow cytometry (reference value: 95.6 %). The class given is functional. Conditions: read-out: Activity.
Assay [24] deals with HepG2. The assay is described as follows: Induction of apoptosis in human HepG2 cells assessed as late apoptotic cells at 3.64 ug/ml after 24 to 48 hrs by Annexin V-FITC/propidium iodide staining based flow cytometry (reference value: 0.1 %). The class given is functional.
The subject of assay [25] is HepG2. Kind of assay: Induction of apoptosis in human HepG2 cells assessed as early apoptotic cells at 3.64 ug/ml after 24 to 48 hrs by Annexin V-FITC/propidium iodide staining based flow cytometry (reference value: 2.5 %). It counts as functional.
Assay [26] relates to HepG2. The assay is described as follows: Induction of apoptosis in human HepG2 cells assessed as early apoptotic cells at 1.82 ug/ml after 24 to 48 hrs by Annexin V-FITC/propidium iodide staining based flow cytometry (reference value: 2.5 %). The class given is functional.
For assay [27], the system named is HepG2. Kind of assay: Induction of apoptosis in human HepG2 cells assessed as necrotic cells at 1.82 ug/ml after 24 to 48 hrs by Annexin V-FITC/propidium iodide staining based flow cytometry (reference value: 1.8 %). It counts as functional.
The test system of assay [28] is HepG2. Kind of assay: Induction of apoptosis in human HepG2 cells assessed as necrotic cells at 3.64 ug/ml after 24 to 48 hrs by Annexin V-FITC/propidium iodide staining based flow cytometry (reference value: 1.8 %). The class given is functional.
The test system of assay [29] is HepG2. Kind of assay: Induction of apoptosis in human HepG2 cells assessed as viable cells at 3.64 ug/ml after 24 to 48 hrs by Annexin V-FITC/propidium iodide staining based flow cytometry (reference value: 95.6 %). Conditions: read-out: Activity. The class given is functional.

In brackets after ≈: the same amount, converted by molar mass.

What is called IC50 is the concentration needed to halve the response being measured.

As for `Cc1nc(N(C)C(=O)NC(=O)c2c(F)cccc2F)sc1C(=O)N/N=C/c1ccccc1C(F)(F)F`, the Activity in the assay with HepG2 [1] was 7%; in the assay with HepG2 [2], 66.72%; with HepG2 [4], 2.3%; in the assay on HepG2 [5] it was 0.4%; in the assay on HepG2 [6] it was 2.11%; in the assay with HepG2 [7], 41.02%. Besides, the Activity in the assay on HepG2 [8] is 88.17%; with HepG2 [9], 16.5%; in the assay with HepG2 [10], 1.4%; in the assay on HepG2 [11] it was 56.87%; in the assay on HepG2 [12], 0.3%; in the assay with HepG2 [14], 34.5%. Further, the results for the Activity result with HepG2 [16], in the assay on HepG2 [18] and in the assay with HepG2 [20] were “Dose-dependent effect”, 11.83% and 0%, respectively. The half-inhibitory concentration (IC50) in assay [3] was 7.88 µg/mL (≈ 15 µM); in the assay on A549, 5.43 µg/mL (≈ 10.3 µM); with MCF7 it was 7.34 µg/mL (≈ 14 µM); with HepG2 [17], 1.11 µg/mL (≈ 2.11 µM); in assay [19], 9.43 µg/mL (≈ 17.9 µM); in the assay with HeLa, 6.51 µg/mL (≈ 12.4 µM). In the assay on HepG2 [13], the inhibition of growth at 20 µg/mL is 90%. In addition, in the assay on HepG2 [15], the viability at 0.55 µg/mL was 91.2%. Besides, the viability at 1.1 µg/mL in the assay with HepG2 [21] worked out at 80.9%.

For the compound `CN(C(=O)NC(=O)c1ccc(C(F)(F)F)cc1)c1nc(C(F)(F)F)c(C(=O)N/N=C/c2ccccc2C(F)(F)F)s1`, the Activity in the assay with HepG2 [22] worked out at 0.4%; in the assay with HepG2 [24], 0.3%; in the assay with HepG2 [25], 18.6%; in the assay on HepG2 [26], 7.8%; in the assay on HepG2 [27], 0.3%; in the assay on HepG2 [28], 3.2%. The IC50 in assay [3] amounted to 2.53 µg/mL (≈ 4.14 µM); with A549, 6.68 µg/mL (≈ 10.9 µM); in the assay with MCF7 it was 2.21 µg/mL (≈ 3.61 µM); with HepG2 [17], 3.64 µg/mL (≈ 5.95 µM); in assay [19] it was 12.4 µg/mL (≈ 20.3 µM); in the assay on HeLa, 3.76 µg/mL (≈ 6.15 µM). Further, the viability at 1.82 µg/mL in the assay on HepG2 [23] turned out to be 91.5%. Moreover, in the assay on HepG2 [29], the viability at 3.64 µg/mL worked out at 77.9%.
